# Assays:
# Assay type in all cases: functional, cell-based
# P2Y purinoceptor 2 [1] = target: T1, P2Y purinoceptor 2 (Mus musculus, UniProt P35383); assay: (§1) Antagonist activity at mouse P2Y2 receptor expressed in NG108-15 hybrid cells assessed as inhibition of 1 uM UTP-induced intracellular calcium release preincubated 30 mins before UTP challenge by fluorescence assay
# Method in brief: (§2)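 Oregon Green-loaded NG108-15 cells in Krebs–HEPES pH 7.4, 17,000 cells/well, preincubated at 37 °C for at least 30 min with two concentrations of test compound. UTP agonist then injected, and the inhibition of the intracellular Ca2+ fluorescence rise was measured at 520 nm. Quadruplicate determinations.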
# P2Y purinoceptor 2 [2] = target: T1, P2Y purinoceptor 2; assay: Agonist activity at mouse P2Y2 receptor expressed in NG108-15 hybrid cells assessed as increase in intracellular calcium release by fluorescence assay
# Method in brief: (§3)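 NG108-15 cells (mouse neuroblastoma × rat glioma; endogenous P2Y2, no P2Y4) grown in DMEM with 10% FBS, penicillin/streptomycin and HAT. Cells loaded 1 h at 25 °C with shaking, with the Ca2+ fluorophore Oregon Green. Cells rinsed twice in Krebs–HEPES pH 7.4 and plated at 17,000 cells/well. Compound in buffer injected, then fluorescence read at 520 nm over 60 × 0.4 s. Quadruplicate points.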
# [3] = target: P2Y purinoceptor 2 (Mus musculus) (UniProt P35383); assay: Agonist activity at mouse P2Y2 receptor expressed in NG108-15 hybrid cells assessed as increase in intracellular calcium release at 100 uM by fluorescence assay relative to UTP; method in brief: as §3
# P2Y purinoceptor 2 (Mus musculus), sequence (P35383 whole entry): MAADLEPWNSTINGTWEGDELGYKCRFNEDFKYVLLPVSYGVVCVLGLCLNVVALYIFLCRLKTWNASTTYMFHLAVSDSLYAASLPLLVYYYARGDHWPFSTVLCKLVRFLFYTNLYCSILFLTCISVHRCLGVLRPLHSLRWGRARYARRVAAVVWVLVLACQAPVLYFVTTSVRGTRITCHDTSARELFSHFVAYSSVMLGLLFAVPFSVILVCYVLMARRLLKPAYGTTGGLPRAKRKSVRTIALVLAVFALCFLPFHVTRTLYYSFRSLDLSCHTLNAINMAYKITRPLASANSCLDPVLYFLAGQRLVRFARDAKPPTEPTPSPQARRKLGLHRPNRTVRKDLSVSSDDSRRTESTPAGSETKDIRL
# [4] = target: P2Y purinoceptor 2 (Mus musculus) (UniProt P35383); assay: as §1; method in brief: as §2
# P2Y purinoceptor 2 [5] = target: T1, P2Y purinoceptor 2; assay: Antagonist activity at mouse P2Y2 receptor expressed in NG108-15 hybrid cells assessed as inhibition of 3 uM UTP-induced intracellular calcium release preincubated 30 mins before UTP challenge by fluorescence assay; method in brief: as §2
# T1 sequence (P35383 whole entry): as above
IC50 (P2Y purinoceptor 2 [1]) [µM],inhibition [4] [%],SMILES,further results
166,,O=c1ccn(CCCCCP(=O)(O)OP(=O)(O)OP(=O)(O)O)c(=O)[nH]1,
1.51,,O=c1ccn([C@@H]2O[C@H](COP(=O)(O)OP(=O)(O)OP(=O)(O)O)[C@@H](O)[C@H]2O)c(=O)[nH]1 [URIDINE TRIPHOSPHATE],EC50 (P2Y purinoceptor 2 [2]): 1.26 µM; Activity [3]: 40%
500,55,O=c1ccn(CCCCCP(=O)(O)OP(=O)(O)O)c(=O)[nH]1,
338,,O=c1ccn(COCCCOP(=O)(O)O)c(=O)[nH]1,
,60,O=c1ccn(CCOP(=O)(O)OP(=O)(O)OP(=O)(O)O)c(=O)[nH]1,IC50 (P2Y purinoceptor 2 [1]; ng108-15): ≤ 500 µM
267,,O=c1ccn(CCCCCOP(=O)(O)O)c(=O)[nH]1,
,,O=c1ccn(CCCCOP(=O)(O)OP(=O)(O)OP(=O)(O)O)c(=O)[nH]1,IC50 (P2Y purinoceptor 2 [5]): 596 µM
264,,O=c1ccn(COCCCOP(=O)(O)OP(=O)(O)OP(=O)(O)O)c(=O)[nH]1,
> 500,16,O=c1ccn(COCCOP(=O)(O)O)c(=O)[nH]1,
> 500,22,O=c1ccn(CCOP(=O)(O)O)c(=O)[nH]1,
500,50,O=c1ccn(CCCCCOP(=O)(O)OP(=O)(O)OP(=O)(O)O)c(=O)[nH]1,
,60,O=c1ccn(CCCCOP(=O)(O)O)c(=O)[nH]1,IC50 (P2Y purinoceptor 2 [1]; ng108-15): ≤ 500 µM
92,,O=c1ccn(CCCCP(=O)(O)OP(=O)(O)OP(=O)(O)O)c(=O)[nH]1,
500,52,O=c1ccn(CCCP(=O)(O)OP(=O)(O)OP(=O)(O)O)c(=O)[nH]1,
> 500,16,O=c1ccn(COCCOP(=O)(O)OP(=O)(O)OP(=O)(O)O)c(=O)[nH]1,

# — ChEMBL document CHEMBL1154081, “Synthesis of uracil nucleotide analogs with a modified, acyclic ribose moiety as P2Y(2) receptor antagonists” (Bioorg Med Chem, 2009)
